From ChEMBL document CHEMBL1126255, “Excitatory amino acid receptor ligands. Synthesis and biological activity of 3-isoxazolol amino acids structurally related to homoibotenic acid” (J Med Chem, 1992)

What was measured:
[1] = target: T1, Glutamate receptor ionotropic, AMPA (Rattus norvegicus, UniProt P19490+P19491+P19492+P19493); experiment: Concentration required for 50% inhibition of [3H]AMPA binding to AMPA receptor in rat cortical slice preparation
Glutamate NMDA receptor [2] = experiment: Concentration required for 50% inhibition of [3H]-MK-801 binding to N-methyl-D-aspartate glutamate receptor in rat cortical slice preparation
How it was run: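 Fully stimulated rat brain membranes prepared by the Ransom and Stec method. Otherwise per an earlier protocol. At least three independent experiments per value.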

[3] = target: T1, Glutamate receptor ionotropic, AMPA; experiment: Concentration required for 50% inhibition of [3H]Glu binding to AMPA receptor in rat cortical slice preparation in the presence of 2.5 mM CaCl2
[4] = target: Glutamate receptor ionotropic, kainate; experiment: Concentration required for 50% inhibition of [3H]-kainic acid binding to ionotropic glutamate receptor ionotropic kainate in rat cortical slice preparation
Glutamate NMDA receptor [5] = experiment: Concentration required for 50% inhibition of [3H]-CPP binding to N-methyl-D-aspartate glutamate receptor in rat cortical slice preparation
How it was run: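 Rat brain membranes prepared by the Ransom and Stec method. [3H]CPP binding run per an earlier protocol, but ended by filtration through GF/B filters presoaked in 0.1% polyethyleneimine instead of centrifugation. At least three independent experiments per value.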

| IC50 [1] [µM] | IC50 (Glutamate NMDA receptor [2]) [µM] | IC50 [3] [µM] | IC50 [4] [µM] | IC50 (Glutamate NMDA receptor [5]) [µM] | SMILES |
| --- | --- | --- | --- | --- | --- |
| 2 | > 100 | 0.18 | > 100 | > 100 | CCCCc1c(O)noc1CC(N)C(=O)O (configuration not stated) |
| 2 | > 100 | 0.14 | > 100 | > 100 | NC(Cc1onc(O)c1CCO)C(=O)O (configuration not stated) |
| > 100 | > 100 | 0.02 | > 100 | > 100 | CCCCCCCCc1c(O)noc1CC(N)C(=O)O (configuration not stated) |

More lines, now with the values behind:

| SMILES | IC50 [1] [µM] | IC50 (Glutamate NMDA receptor [2]) [µM] | IC50 [3] [µM] | IC50 [4] [µM] | IC50 (Glutamate NMDA receptor [5]) [µM] |
| --- | --- | --- | --- | --- | --- |
| CC(C)(C)c1onc(O)c1CC(N)C(=O)O (configuration not stated) | – | > 100 | – | – | > 100 |
| Cc1c(O)noc1CC(N)C(=O)O (configuration not stated) | 0.6 | > 100 | 0.18 | > 100 | > 100 |
